Results as given in ChEMBL document CHEMBL2176974, “A bactericidal guanidinomethyl biaryl that alters the dynamics of bacterial FtsZ polymerization” (J Med Chem, 2012).
Substitutions are numbered along the chain they refer to. ≈ marks a conversion by molar mass, not a printed value. Calls of active or inactive are those of the source. No cut-off for these calls is given here.

How the values were obtained:
[1] = biological target: Cell division protein FtsZ (Staphylococcus aureus, UniProt P0A031, E185A); assay: Binding affinity to Staphylococcus aureus FtsZ E185A mutant expressed in Escherichia coli BL21 (DE3) at 25 degC by fluorescence anisotropy assay
In short: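 Purified SaFtsZ mutant protein (0–25 μM) mixed with 5 μM compound in 50 mM Tris·HCl pH 7.4, 50 mM KCl, 2 mM magnesium acetate. After 5 min at 25 °C, steady-state fluorescence anisotropy read at excitation 245 / emission 318 nm, G-factor corrected, triplicate. Kd from nonlinear least-squares fit.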

[2] = tested on: T1, Cell division protein FtsZ (Staphylococcus aureus), P0A031 [G196A]; assay: Binding affinity to Staphylococcus aureus FtsZ G196A mutant self-polymerization at 10 ug/mL by microtiter plate-based light scattering assay
T1 sequence (whole entry): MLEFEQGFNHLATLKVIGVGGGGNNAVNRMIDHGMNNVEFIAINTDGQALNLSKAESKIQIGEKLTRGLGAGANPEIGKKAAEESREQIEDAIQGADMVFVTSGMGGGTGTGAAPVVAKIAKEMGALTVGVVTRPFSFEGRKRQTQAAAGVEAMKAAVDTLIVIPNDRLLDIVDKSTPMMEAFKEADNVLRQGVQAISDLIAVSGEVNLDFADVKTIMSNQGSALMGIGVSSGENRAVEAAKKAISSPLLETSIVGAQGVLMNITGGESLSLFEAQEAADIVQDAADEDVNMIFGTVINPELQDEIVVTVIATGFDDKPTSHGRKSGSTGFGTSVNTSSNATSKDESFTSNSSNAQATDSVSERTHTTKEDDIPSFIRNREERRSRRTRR

[3] = tested on: T2, Cell division protein FtsZ (Staphylococcus aureus), P0A031 [I228R]; assay: Binding affinity to Staphylococcus aureus FtsZ I228R mutant self-polymerization at 20 ug/mL by microtiter plate-based light scattering assay
T2 sequence (whole entry): T1 sequence (whole entry) with A196G, I228R

[4] = biological target: T3, Cell division protein FtsZ (Escherichia coli K-12) (UniProt P0A9A6); assay: Stimulation of Escherichia coli FtsZ assembly at 20 ug/mL by transmission electron microscopy
T3 sequence (whole entry): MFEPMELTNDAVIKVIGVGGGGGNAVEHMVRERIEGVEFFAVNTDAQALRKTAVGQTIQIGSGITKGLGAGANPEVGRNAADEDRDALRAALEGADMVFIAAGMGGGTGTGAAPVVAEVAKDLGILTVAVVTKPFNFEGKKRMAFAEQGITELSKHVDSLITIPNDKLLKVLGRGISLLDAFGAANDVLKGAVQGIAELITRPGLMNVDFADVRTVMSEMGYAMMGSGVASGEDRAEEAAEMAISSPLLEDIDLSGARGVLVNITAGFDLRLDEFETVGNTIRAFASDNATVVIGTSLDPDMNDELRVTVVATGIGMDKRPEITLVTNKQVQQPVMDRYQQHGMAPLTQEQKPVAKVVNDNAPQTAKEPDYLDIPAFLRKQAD
In short: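 EcFtsZ was polymerized with 20 μg/mL compound (10 μM protein, 1 mM GTP, 10 mM CaCl₂, Tris/KCl/Mg acetate buffer pH 7.4). The reaction was diluted 1:10 in polymerization buffer at room temperature and applied to glow-discharged Formvar/carbon copper grids. Grids were negatively stained 1 min with 1% phosphotungstic acid and imaged by TEM at 80 kV.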

[5] = tested on: T2, Cell division protein FtsZ (Staphylococcus aureus), P0A031 [I228R]; assay: Binding affinity to Staphylococcus aureus FtsZ I228R mutant self-polymerization at 10 ug/mL by microtiter plate-based light scattering assay
[6] = tested on: T1, Cell division protein FtsZ (Staphylococcus aureus), P0A031 [G196A]; assay: Binding affinity to Staphylococcus aureus FtsZ G196A mutant self-polymerization at 20 ug/mL by microtiter plate-based light scattering assay
[7] = tested on: Staphylococcus aureus; assay: Bactericidal activity against methicillin-sensitive Staphylococcus aureus 8325-4 at 8 times MIC measured within 6 hrs post dose for 24 hrs assessed as log reduction in bacterial CFU by time kill study; format: functional
In short: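 Exponentially growing S. aureus 8325-4 was diluted in CAMH broth to 10⁵–10⁶ CFU/mL. […] Samples taken at 2, 4 and 6 h were pelleted or diluted, then plated on TSA. Colonies were counted after 24 h at 37 °C. Points are the mean of two independent measurements.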

[8] = tested on: T4, Cell division protein FtsZ (Staphylococcus aureus), P0A031 [E185A]; assay: Binding affinity to Staphylococcus aureus FtsZ E185A mutant self-polymerization at 20 ug/mL by microtiter plate-based light scattering assay
T4 sequence (whole entry): T1 sequence (whole entry) with E185A, A196G

[9] = biological target: T5, Cell division protein FtsZ (Escherichia coli K-12, UniProt P0A9A6); assay: Binding affinity to Escherichia coli FtsZ at 25 degC by fluorescence anisotropy assay; settings: read-out: Kd
T5 sequence (P0A9A6 whole entry): T3 sequence (whole entry)

[10] = tested on: Staphylococcus aureus; assay: Potency index, ratio of erythromycin to compound bactericidal effect in methicillin-sensitive Staphylococcus aureus 8325-4 at 8 times MIC by time kill study; format: functional
[11] = tested on: Streptococcus agalactiae; assay: Antimicrobial activity against Streptococcus agalactiae Strep B ATCC 12386 incubated for 24 hrs by broth microdilution method; format: functional; settings: Strep B ATCC 12386, 24 h
In short: (§1)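 CLSI broth microdilution. Log-phase bacteria at 10⁵ CFU/mL were exposed to 2-fold serial dilutions (64 to 0.016 μg/mL) in cation-adjusted Mueller-Hinton broth, 5% defibrinated sheep blood added for Streptococcus. Incubated aerobically 24 h at 37 °C. Growth read as OD600; MIC taken as the lowest concentration giving 90% growth inhibition.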

[12] = tested on: Streptococcus pyogenes; assay: Antimicrobial activity against Streptococcus pyogenes Strep A ATCC 19615 incubated for 24 hrs by broth microdilution method; format: functional; settings: Strep A ATCC 19615, 24 h; in short: as §1

CC(C)(C)c1ccc(-c2cccc(CNC(=N)N)c2)cc1
Kd [1]: 38.3 µM
Activity [2]: Active
Activity [3]: Active
Activity [4]: Active
Activity [5]: Active
Activity [6]: Active
FC [7]: 4
Activity [8]: inactive
Kd [9]: 3.8 µM
Ratio [10]: >1000
MIC [11]: 16 µg/mL (≈ 56.9 µM)
MIC [12]: 2 µg/mL (≈ 7.11 µM)
